Entries after “also recorded” stand apart in the source; their conditions may differ.
Tests used:
[1] = tested on: auditory outer hair cells (organ of Corti explants); assay: Toxicity assay in cochlear explants; format: cell-based, CBA/J mice
Outline: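 Organ of Corti explants from postnatal day 2–3 CBA/J mice were kept in serum-free medium with supplement, BSA, glutamine and glucose, and pre-incubated about 48 h. They were then exposed to drug for 72 h, fixed in 4% PFA, permeabilised and stained with rhodamine phalloidin. Hair cells were counted apex to base under 50x oil and compared with a cytocochleogram database. Loss was reported as percent averaged over the whole explant length.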

Leishmania = conditions: cited from earlier work
[2] = tested on: intracellular L. donovani amastigotes; assay: Inhibition of L. donovani amastigotes in infected THP-1 macrophages; format: cell-based, Leishmania donovani; conditions: 1 μM, positive control
Outline: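 THP-1 cells were differentiated with 25 ng/ml PMA for 24 h at 37°C, then infected with stationary-phase luciferase-expressing L. donovani promastigotes (5:1 parasite:macrophage) for 24 h and washed free of external parasites. Infected macrophages were trypsinised, checked by Giemsa stain and plated in triplicate (5 × 10^5 cells/ml). Compounds in medium with 1% DMSO were added for 48 h; lysates were read by Bright-Glo luminescence. Medium ± DMSO served as 0% inhibition; amphotericin B 1 μM was the positive control on each plate.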

[3] = tested on: L. tarentolae S30 translation (leishmanial ribosomes); assay: Cell-free inhibition of translation, L. tarentolae LEXSY system; format: biochemical, Leishmania tarentolae; conditions: relative to PAR
Outline: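 Leishmania tarentolae cell-free LEXSY translation system driven by a pLEXSY-in-vitro2 vector encoding EGFP. Reactions with varied aminoglycoside concentrations ran 120 min at 26°C, and GFP fluorescence was read directly (ex 488, em 507 nm). Each curve used at least six concentrations. IC50 values came from concentration-response fits of at least three independent repeats.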

NC[C@@H]1O[C@H](O[C@H]2[C@@H](O)[C@H](O[C@@H]3[C@@H](O)[C@H](N)C[C@H](N)[C@H]3O[C@H]3O[C@H](CO)[C@@H](O)[C@H](O)[C@H]3N)O[C@@H]2CO)[C@H](N)[C@@H](O)[C@@H]1O [PAR, Paromomycin]
outer hair cell pathology, basal turn of explant ([1]; 10 μM, 72 h): intact | outer hair cell pathology, basal turn of explant ([1]; 22 μM, 72 h): significant loss of OHC; also recorded: partial destruction of outer hair cells | outer hair cell pathology, basal turn of explant ([1]; 33 μM, 72 h): complete destruction; also recorded: complete elimination of basal-turn outer hair cells | IC Coch50 (outer hair cell loss in cochlear explants) ([1]; murine explants, 72 h exposure): 30 µM

CNC(C)C1CCC(N)C(OC2C(N)CC(N)C(OC3OCC(C)(O)C(NC)C3O)C2O)O1 (centres unmarked) [Gentamicin]
anti-leishmanial activity (in words) (Leishmania): lack an anti-leishmanial activity

C[C@@H]1[C@H](O)[C@@H](C)/C=C/C=C/C=C/C=C/C=C/C=C/C=C/[C@H](O[C@@H]2O[C@H](C)[C@@H](O)[C@H](N)[C@@H]2O)C[C@@H]2O[C@](O)(C[C@@H](O)C[C@@H](O)[C@H](O)CC[C@@H](O)C[C@@H](O)CC(=O)O[C@H]1C)C[C@H](O)[C@H]2C(=O)O [Amphotericin B]
decrease in intracellular amastigotes [2]: > 90%

CN[C@@H]1[C@@H](O)[C@@H](O[C@@H]2[C@@H](O)[C@H](O[C@H]3O[C@H]([C@@H](C)O)[C@@H](O)[C@H](O)[C@H]3N)[C@@H](N)C[C@H]2N)OC[C@]1(C)O [G418, Geneticin]
toxicity to auditory outer hair cells along entire length of explant (in words) ([1]; murine explants, 72 h): high toxicity | times more potent in inhibiting leishmanial ribosomal translation than PAR [3]: 20 times

From paper PMC4787808 (Nucleic Acids Research, 2015)
